The source of these data is ChEMBL document CHEMBL1133115, “Synthesis, biological evaluation, and conformational analysis of A-ring diastereomers of 2-methyl-1,25-dihydroxyvitamin D(3) and their 20-epimers: unique activity profiles depending on the stereochemistry of the A-ring and at C-20” (2000).

Assay [1] is filed under the species Rattus norvegicus. The experiment in a line: Bone calcium-mobilizing (BCM) activity at 500 pmol/day/7days in vitamin D deficient rats on a low calcium diet (0.02% Ca). The assay is classed as functional. Put shortly:
(§1)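 Vitamin D-deficient rats on a low-calcium diet were given the analogue intraperitoneally once daily for 7 consecutive days during the last week, in propylene glycol/ethanol (95:5). Controls received vehicle only. Serum calcium (mg/100 mL) was measured 24 h after the last dose, with 5-6 rats/group. Results are mean ± SEM, compared with control by Student's t-test.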

Assay [2] is filed under the species Rattus norvegicus. The experiment in a line: Bone calcium-mobilizing (BCM) activity at 260 pmol/day *7day in vitamin D deficient rats on a low-calcium diet ([…]). Type of assay: functional. The method, boiled down: as §1
In assay [3] the test system is HL-60. The experiment in a line: Differentiation inducing effect on HL-60 cells. The assay is classed as functional, Homo sapiens. The method, boiled down:
(§2)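 Line 1 is binding to bovine thymus vitamin D receptor. Lines 3 and 6 are differentiation induction in HL-60 cells.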

The species named for assay [4] is Rattus norvegicus. Kind of assay: evaluated for increasing effect of serum calcium level in normal rats(Ca). Type of assay: functional. The method, boiled down:
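Normal male Sprague-Dawley rats were used to measure elevation of serum calcium level. Potency is expressed relative to 1α,25-dihydroxyvitamin D3, which is set at 100.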

Assay [5] addresses T1, Vitamin D3 receptor (Bos taurus) (UniProt Q28037).
T1 sequence (whole entry): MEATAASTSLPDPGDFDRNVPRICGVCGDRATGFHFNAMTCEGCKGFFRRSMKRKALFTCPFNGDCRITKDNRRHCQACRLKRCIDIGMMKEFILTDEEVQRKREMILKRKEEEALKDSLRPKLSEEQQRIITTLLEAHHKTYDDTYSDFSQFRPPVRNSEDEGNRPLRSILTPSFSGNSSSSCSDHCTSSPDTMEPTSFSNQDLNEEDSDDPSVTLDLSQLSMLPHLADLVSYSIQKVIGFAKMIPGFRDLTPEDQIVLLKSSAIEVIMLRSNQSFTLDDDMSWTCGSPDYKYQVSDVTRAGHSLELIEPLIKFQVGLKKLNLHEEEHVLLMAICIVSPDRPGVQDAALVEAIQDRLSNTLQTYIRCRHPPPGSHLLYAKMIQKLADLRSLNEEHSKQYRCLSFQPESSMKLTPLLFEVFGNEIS
The experiment in a line: Binding affinity for bovine thymus vitamin D3 receptor. The method, boiled down:
as §2

Assay [6] has as its system Vitamin D-binding protein (Bos taurus). The experiment in a line: Binding affinity for calf serum vitamin D-binding protein.
Assay [7] concerns HL-60. Kind of assay: evaluated for differentiation inducing effect on HL-60 cells, relative potency with respect to 1-alpha, 25-Dihydroxyvitamin D3. Type of assay: functional, Homo sapiens. The method, boiled down: as §2
Assay [8] is filed under the species Rattus norvegicus. Kind of assay: Bone Calcium-Mobilizing (BCM) activity (260 pmol/day/7 days) in Vitamin D-Deficient Rats on a Low-Calcium Diet (0.02% Ca diet). The assay is classed as functional. Put shortly: as §1
Assay [9] is filed under the species Rattus norvegicus. The experiment in a line: Bone Calcium-Mobilizing (BCM) activity (260 pmol/day/7 days) in Vitamin D-Deficient Rats on a Low-Calcium Diet. Type of assay: functional. Put shortly: as §1

Values joined by “and” are separate entries in the source; they are usually repeats but may differ in a detail not shown here. Identical values can stand only once. Some results are limits rather than exact numbers.

For the compound `C=C1/C(=C\C=C2/CCC[C@]3(C)[C@@H]([C@@H](C)CCCC(C)(C)O)CC[C@@H]23)C[C@H](O)[C@@H](C)[C@H]1O` (stereo in doubt; form 2) [listing 1 of 2 here], the “BCM serum Ca” value in the assay listed under Rattus norvegicus [1] came out at 3.8 mg 100ml-1; in the assay listed under Rattus norvegicus [2], 4.1 mg 100ml-1. The compound further showed a Relative potency with HL-60 [3] of 3.

With `C=C1/C(=C\C=C2/CCC[C@]3(C)[C@@H]([C@H](C)CCCC(C)(C)O)CC[C@@H]23)C[C@@H](O)[C@@H](C)[C@@H]1O` (stereo in doubt; form 2), the “BCM serum Ca” value in the assay listed under Rattus norvegicus [1] is less than 5 mg 100ml-1; in the assay listed under Rattus norvegicus [2] it was 4.1 mg 100ml-1. For the same compound, the values for the Relative potency in the assay filed under Rattus norvegicus [4] and in the assay on HL-60 [3] were 2 and 10, respectively.

For the compound `C=C1/C(=C\C=C2/CCC[C@]3(C)[C@@H]([C@@H](C)CCCC(C)(C)O)CC[C@@H]23)C[C@H](O)[C@@H](C)[C@H]1O` (stereo in doubt; form 1) [listing 1 of 2 here], the figures for the Relative potency in assay [5] and in assay [6] were 7 and less than 0.3, respectively.

Turning to `C=C1/C(=C\C=C2/CCC[C@]3(C)[C@@H]([C@H](C)CCCC(C)(C)O)CC[C@@H]23)C[C@@H](O)[C@@H](C)[C@H]1O` (stereo in doubt; form 1), the entries for the “BCM serum Ca” value in the assay filed under Rattus norvegicus [1] and in the assay listed under Rattus norvegicus [2] were 5 mg 100ml-1 and 4.9 mg 100ml-1, respectively. In addition, the Relative potency with HL-60 [7] came to 1.

As to `C=C1/C(=C\C=C2/CCC[C@]3(C)[C@@H]([C@@H](C)CCCC(C)(C)O)CC[C@@H]23)C[C@H](O)[C@@H](C)[C@@H]1O` (stereo in doubt; form 2) [listing 1 of 2 here], the Relative potency turned out to be 0.3 in assay [5] and 21 in assay [6].

With `C=C1/C(=C\C=C2/CCC[C@]3(C)[C@@H]([C@H](C)CCCC(C)(C)O)CC[C@@H]23)C[C@@H](O)[C@@H](C)[C@H]1O` (stereo in doubt; form 2), the figures for the “BCM serum Ca” value in the assay filed under Rattus norvegicus [1] and in the assay filed under Rattus norvegicus [2] were less than 4.9 mg 100ml-1 and less than 5 mg 100ml-1, respectively. Moreover, the Relative potency in the assay with HL-60 [3] is listed as 1.5.

Consider `C=C1/C(=C\C=C2/CCC[C@]3(C)[C@@H]([C@H](C)CCCC(C)(C)O)CC[C@@H]23)C[C@@H](O)C[C@@H]1O` [CALCITRIOL], for which the Relative potency (in [5]; in the assay filed under Rattus norvegicus [4]; in the assay on HL-60 [3]) was 100 in each case. Further, the BCM serum Ca is 6.8 mg 100ml-1 in the assay listed under Rattus norvegicus [8]; less than 5.5 mg 100ml-1 in the assay listed under Rattus norvegicus [2]; <5.5 mg 100ml-1 and <5.4 mg 100ml-1 and <6 mg 100ml-1 and <6.1 mg 100ml-1 in the assay listed under Rattus norvegicus [9].

Regarding `C=C1/C(=C\C=C2/CCC[C@]3(C)[C@@H]([C@H](C)CCCC(C)(C)O)CC[C@@H]23)C[C@@H](O)[C@H](C)[C@@H]1O` (stereo in doubt; form 2), the figures for the “BCM serum Ca” value in the assay filed under Rattus norvegicus [1] and in the assay filed under Rattus norvegicus [2] were less than 7.8 mg 100ml-1 and less than 5.8 mg 100ml-1, respectively. Besides, the Relative potency was 655 in the assay filed under Rattus norvegicus [4] and 59000 in the assay with HL-60 [3].

Turning to `C=C1/C(=C\C=C2/CCC[C@]3(C)[C@@H]([C@@H](C)CCCC(C)(C)O)CC[C@@H]23)C[C@H](O)[C@@H](C)[C@H]1O` (stereo in doubt; form 2) [listing 2 of 2 here], the Relative potency is 0.8 in assay [5] and 1300 in [6].

For `C=C1/C(=C\C=C2/CCC[C@]3(C)[C@@H]([C@@H](C)CCCC(C)(C)O)CC[C@@H]23)C[C@H](O)[C@@H](C)[C@@H]1O` (stereo in doubt; form 1) [listing 1 of 2 here], the Relative potency in [5] was less than 0.1; in [6], less than 0.3.

As to `C=C1/C(=C\C=C2/CCC[C@]3(C)[C@@H]([C@H](C)CCCC(C)(C)O)CC[C@@H]23)C[C@H](O)[C@H](C)[C@@H]1O` (stereo in doubt; form 1), the “BCM serum Ca” value in the assay filed under Rattus norvegicus [1] amounted to 4.1 mg 100ml-1; in the assay listed under Rattus norvegicus [2], 4.2 mg 100ml-1.

On to `C=C1/C(=C\C=C2/CCC[C@]3(C)[C@@H]([C@@H](C)CCCC(C)(C)O)CC[C@@H]23)C[C@H](O)[C@@H](C)[C@H]1O` (stereo in doubt; form 1) [listing 2 of 2 here], for which the “BCM serum Ca” value in the assay listed under Rattus norvegicus [1] and in the assay filed under Rattus norvegicus [2] was 4.4 mg 100ml-1 each time. Further, the Relative potency in the assay filed under Rattus norvegicus [4] is 19; in the assay on HL-60 [3] it was 190.

Turning to `C=C1/C(=C\C=C2/CCC[C@]3(C)[C@@H]([C@@H](C)CCCC(C)(C)O)CC[C@@H]23)C[C@H](O)[C@@H](C)[C@@H]1O` (stereo in doubt; form 2) [listing 2 of 2 here], the “BCM serum Ca” value in the assay listed under Rattus norvegicus [1] was less than 5.4 mg 100ml-1; in the assay filed under Rattus norvegicus [2], less than 5.2 mg 100ml-1. For the same compound, in the assay with HL-60 [3], the Relative potency was 1.5.

For `C=C1/C(=C\C=C2/CCC[C@]3(C)[C@@H]([C@H](C)CCCC(C)(C)O)CC[C@@H]23)C[C@@H](O)[C@@H](C)[C@@H]1O` (stereo in doubt; form 1), the figures for the “BCM serum Ca” value in the assay listed under Rattus norvegicus [1] and in the assay listed under Rattus norvegicus [2] were 4.4 mg 100ml-1 and 4.6 mg 100ml-1, respectively. The Relative potency in the assay listed under Rattus norvegicus [4] was 115; with HL-60 [3], 2600.

As for `C=C1/C(=C\C=C2/CCC[C@]3(C)[C@@H]([C@H](C)CCCC(C)(C)O)CC[C@@H]23)C[C@H](O)[C@H](C)[C@H]1O` (stereo in doubt; form 2), the “BCM serum Ca” value in the assay listed under Rattus norvegicus [1] and in the assay listed under Rattus norvegicus [2] was 3.9 mg 100ml-1 throughout. Further, in the assay with HL-60 [3], the Relative potency was found to be 0.5.

Turning to `C=C1/C(=C\C=C2/CCC[C@]3(C)[C@@H]([C@@H](C)CCCC(C)(C)O)CC[C@@H]23)C[C@H](O)[C@@H](C)[C@@H]1O` (stereo in doubt; form 1) [listing 2 of 2 here], the “BCM serum Ca” value in the assay filed under Rattus norvegicus [1] worked out at 4.3 mg 100ml-1; in the assay listed under Rattus norvegicus [2] it was 4.4 mg 100ml-1. In the assay on HL-60 [3], this compound showed a Relative potency of 6.

On to `C=C1/C(=C\C=C2/CCC[C@]3(C)[C@@H]([C@H](C)CCCC(C)(C)O)CC[C@@H]23)C[C@@H](O)[C@H](C)[C@H]1O` (stereo in doubt; form 2), for which the “BCM serum Ca” value in the assay listed under Rattus norvegicus [1] was 4.3 mg 100ml-1; in the assay listed under Rattus norvegicus [2], 4.4 mg 100ml-1. The compound further showed a Relative potency with HL-60 [3] of 1.

Take `C=C1/C(=C\C=C2/CCC[C@]3(C)[C@@H]([C@H](C)CCCC(C)(C)O)CC[C@@H]23)C[C@H](O)[C@H](C)[C@@H]1O` (stereo in doubt; form 2): the “BCM serum Ca” value was 4.6 mg 100ml-1 in the assay listed under Rattus norvegicus [1] and less than 4.6 mg 100ml-1 in the assay listed under Rattus norvegicus [2]. For the same compound, the Relative potency in the assay filed under Rattus norvegicus [4] was found to be 144; in the assay with HL-60 [3] it was 730.

In the case of `C=C1/C(=C\C=C2/CCC[C@]3(C)[C@@H]([C@H](C)CCCC(C)(C)O)CC[C@@H]23)C[C@@H](O)[C@H](C)[C@@H]1O` (stereo in doubt; form 1), the “BCM serum Ca” value in the assay listed under Rattus norvegicus [2] is reported as less than 6 mg 100ml-1. Moreover, the Relative potency stood at 400 in the assay filed under Rattus norvegicus [4] and 200 in the assay with HL-60 [3].

As to `C=C1/C(=C\C=C2/CCC[C@]3(C)[C@@H]([C@H](C)CCCC(C)(C)O)CC[C@@H]23)C[C@H](O)[C@H](C)[C@H]1O` (stereo in doubt; form 1), the “BCM serum Ca” value was determined as 4.4 mg 100ml-1 in the assay listed under Rattus norvegicus [1] and 4.3 mg 100ml-1 in the assay listed under Rattus norvegicus [2]. The same compound showed a Relative potency with HL-60 [3] of 1.

Take `C=C1/C(=C\C=C2/CCC[C@]3(C)[C@@H]([C@H](C)CCCC(C)(C)O)CC[C@@H]23)C[C@@H](O)[C@H](C)[C@H]1O` (stereo in doubt; form 1): the figures for the “BCM serum Ca” value in the assay listed under Rattus norvegicus [1] and in the assay filed under Rattus norvegicus [2] were 4.7 mg 100ml-1 and 4.8 mg 100ml-1, respectively. In the assay with HL-60 [3], this compound displayed a Relative potency of 3.
